Reference: ChEMBL document CHEMBL5705892, “MK-2206, an allosteric Akt inhibitor, enhances antitumor efficacy by standard chemotherapeutic agents or molecular targeted drugs in vitro and in vivo” (Mol Cancer Ther, 2010)
Active and inactive are the calls of the source. The calls are words filed in the database; no cut-off is given here.

Legend:
[1] = Toxicity in human NCI-H292 cells xenografted CD-1 mouse assessed as death at 360 mg/kg, po administered once a week for 2 weeks starting 2 hrs post-erlotinib treatment and measured during compound dosing; type: organism-based; conditions: in vivo, 336 h
Method in brief: (§1)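 NCI-H292 cells in 50% Matrigel/PBS injected s.c. into flank of female CD1-nude mice; dosing began after 2 wk at mean tumour 0.2 cm³, n = 5/group. […] Body weight and signs monitored; treatment ended day 16.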

[2] = Toxicity in human NCI-H292 cells xenografted CD-1 mouse assessed as weight loss at 360 mg/kg, po administered once a week for 2 weeks starting 2 hrs post-erlotinib treatment and measured during compound dosing; type: organism-based; conditions: in vivo, 336 h; method in brief: as §1
SK-BR-3 [3] = assay: Synergistic antiproliferative activity against human SK-BR-3 cells assessed as combination index at ED50 treated 24 hrs prior to lapatinib and measured after 72 hrs by celltiter-glo assay; type: functional; conditions: time 96 hrs
NCI-N87 = assay: Synergistic antiproliferative activity against human NCI-N87 cells assessed as combination index at ED75 treated 24 hrs prior to lapatinib and measured after 72 hrs by celltiter-glo assay; type: functional; conditions: time 96 hrs
SK-OV-3 = assay: Antitumor activity against human SK-OV-3 cells xenografted in po dosed CB17/icr SCID mouse assessed as tumor growth inhibition administered 3 times per week for 2 weeks starting 2 hrs post lapatinib treatment and measured twice a week during compound dosing by caliper method; type: functional, organism-based; conditions: dose 60-120 mg/kg
Method in brief: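 SK-OV-3 cells were implanted s.c. into female C.B-17/ICR-scid mice, which were randomized at 0.13 cm³, n = 5. Lapatinib (water) was given at 100 mg/kg po on days 0–4 and 7–11. MK-2206 (30% Captisol) was given at 60 or 120 mg/kg po on days 0, 2, 4, 7, 9, 11. Tumor volume by calipers twice weekly.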

SK-BR-3 [4] = assay: Synergistic antiproliferative activity against human SK-BR-3 cells assessed as combination index at ED90 measured after 72 hrs in presence of docetaxel by celltiter-glo assay; type: functional
A2780 [5] = assay: Synergistic antiproliferative activity against human A2780 cells assessed as combination index at ED90 measured after 72 hrs in presence of doxorubicin by celltiter-glo assay; type: functional
Method in brief: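 Cells were seeded at 2–3 × 10³ per well in RPMI 1640 with 10% FBS. At 24 h, MK-2206 and the partner drug were added simultaneously at constant concentration ratios spanning each agent's IC₅₀, for 72 h. Growth was read as cellular ATP by CellTiter-Glo. CI was taken from median-effect plots of each agent alone and in combination (Chou–Talalay), at ED₅₀, ED₇₅ and ED₉₀.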

A2780 [6] = assay: Induction of apoptosis in human A2780 cells assessed as increase in caspase-3/7 activity at 0.0625 to 1 uM incubated for 24 hrs prior to addition of carboplatin and measured after 24 hrs by caspase-glo 3/7 assay; type: functional, cell-based; conditions: dose 0.0625-1 µM
NCI-H1993 = assay: Synergistic antiproliferative activity against human NCI-H1993 cells assessed as combination index at ED25 to ED90 measured after 72 hrs in presence of carboplatin by celltiter-glo assay; type: functional
NCI-H661 = assay: Synergistic antiproliferative activity against human NCI-H661 cells assessed as combination index at ED25 to ED90 measured after 72 hrs in presence of carboplatin by celltiter-glo assay; type: functional

Cl.NC1(c2ccc(-c3nc4ccn5c(=O)[nH]nc5c4cc3-c3ccccc3)cc2)CCC1
Activity [1]: Non-Toxic
Activity [2]: Toxic
CI50 (SK-BR-3 [3]): 0.18
CI75 (NCI-N87): 0.18
TGI (SK-OV-3): Dose-Dependent Effect
CI90 (SK-BR-3 [4]): 0.8
CI90 (A2780 [5]): 0.27
Activity (A2780 [6]): inactive
CI (NCI-H1993): 0.44
CI (NCI-H661): 0.37
